What all share (assay type): cell-based
For one assay, the target named is Sialidase-1 (Homo sapiens, UniProt Q99519). The experiment in a line: Inhibition of human NEU1 expressed in HEK293 cells. Summed up:
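Homogenates of HEK-293 cells transiently co-transfected with full-length human NEU1 cDNA plus protective protein cDNA. Substrate: 4MU-NeuAc. One unit (nmol/h) of enzyme incubated 30–60 min. Each compound tested at four concentrations (0.05, 0.1, 0.5, 1). IC50 derived by non-linear regression of concentration–inhibition curves.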

The target of another assay is T1, Sialidase-3 (Homo sapiens, UniProt Q9UQ49).
T1 sequence (Q9UQ49 whole entry): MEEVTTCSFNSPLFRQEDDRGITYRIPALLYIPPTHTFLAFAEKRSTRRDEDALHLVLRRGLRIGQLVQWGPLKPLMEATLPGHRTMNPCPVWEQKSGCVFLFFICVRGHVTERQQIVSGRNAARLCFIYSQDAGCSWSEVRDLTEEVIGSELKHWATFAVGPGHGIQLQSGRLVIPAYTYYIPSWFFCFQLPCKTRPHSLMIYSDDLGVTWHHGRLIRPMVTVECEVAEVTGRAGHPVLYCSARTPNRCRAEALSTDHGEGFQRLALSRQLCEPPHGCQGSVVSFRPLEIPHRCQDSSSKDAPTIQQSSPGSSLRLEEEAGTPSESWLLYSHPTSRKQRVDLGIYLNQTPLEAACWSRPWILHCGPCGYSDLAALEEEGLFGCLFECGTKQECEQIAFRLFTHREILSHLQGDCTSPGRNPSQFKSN
Nature of the assay: Inhibition of human NEU3 expressed in HEK293 cells. In a few lines:
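Enzyme source: homogenates of HEK-293 cells transiently transfected with full-length human NEU3 cDNA. Substrate: mixed gangliosides. One unit (nmol/h) of enzyme incubated 30–60 min. Four test concentrations (0.05, 0.1, 0.5, 1). IC50 derived by non-linear regression of concentration–inhibition curves.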

The target of another assay is T2, Sialidase-4 (Homo sapiens, UniProt Q8WWR8).
T2 sequence (Q8WWR8 whole entry): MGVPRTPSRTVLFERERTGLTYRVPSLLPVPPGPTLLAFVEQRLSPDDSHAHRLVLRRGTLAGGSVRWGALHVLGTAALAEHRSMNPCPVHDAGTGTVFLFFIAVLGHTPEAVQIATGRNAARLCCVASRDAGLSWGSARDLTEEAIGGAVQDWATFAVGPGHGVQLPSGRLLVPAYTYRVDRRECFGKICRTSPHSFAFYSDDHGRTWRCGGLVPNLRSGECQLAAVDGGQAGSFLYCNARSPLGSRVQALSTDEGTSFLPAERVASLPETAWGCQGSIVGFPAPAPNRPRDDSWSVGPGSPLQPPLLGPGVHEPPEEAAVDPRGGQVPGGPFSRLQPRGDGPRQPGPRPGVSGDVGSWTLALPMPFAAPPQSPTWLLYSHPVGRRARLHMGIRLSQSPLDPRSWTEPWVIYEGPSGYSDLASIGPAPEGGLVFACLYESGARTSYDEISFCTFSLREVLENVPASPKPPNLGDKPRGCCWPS
Nature of the assay: Inhibition of human NEU4 expressed in HEK293 cells. In a few lines:
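Human NEU4 (full-length cDNA) transiently expressed in HEK-293 cells, with cell homogenates as the enzyme source. Substrate: 4MU-NeuAc. One unit (nmol/h) of enzyme incubated 30–60 min. Four concentrations tested (0.05, 0.1, 0.5, 1). IC50 derived by non-linear regression of concentration–inhibition curves.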

For orientation: IC50 means the concentration that inhibits the measured activity by half.

Turning to `CCCC(=O)NC[C@H](O)[C@H](O)[C@@H]1OC(C(=O)O)=C[C@H](O)[C@H]1NC(C)=O`, the concentration for half-maximal inhibition (IC50) was 32 µM against Sialidase-1 and above 1000 µM against Sialidase-3.
In the case of `CC(=O)N[C@H]1[C@H]([C@@H](O)[C@@H](O)CNC(=O)CC(C)C)OC(C(=O)O)=C[C@@H]1O`, the IC50 against Sialidase-1 was 565 µM; on Sialidase-4, above 1000 µM; against Sialidase-3, above 1000 µM.
Consider `CC(=O)N[C@H]1[C@H]([C@@H](O)[C@@H](O)CNC(=O)C(C)C)OC(C(=O)O)=C[C@@H]1O`, for which the IC50 against Sialidase-4 and against Sialidase-3 was above 1000 µM each time.
On to `CCCCC(=O)NC[C@H](O)[C@H](O)[C@@H]1OC(C(=O)O)=C[C@H](O)[C@H]1NC(C)=O`, for which, on Sialidase-4, the IC50 is above 1000 µM.
For `CC(=O)N[C@H]1[C@H]([C@@H](O)[C@@H](O)CNC(=O)C(C)(C)C)OC(C(=O)O)=C[C@@H]1O`, the IC50 against Sialidase-1, at Sialidase-4 and against Sialidase-3 was above 1000 µM throughout.
In the case of `CC(=O)N[C@H]1[C@H]([C@@H](O)[C@@H](O)CNC(=O)c2ccccc2)OC(C(=O)O)=C[C@@H]1O`, the half-maximal inhibitory concentration (IC50) was 13 µM against Sialidase-1, 810 µM at Sialidase-4 and 320 µM against Sialidase-3.
With `CC(=O)N[C@H]1[C@H]([C@@H](O)[C@@H](O)CNC(=O)C2CCCC2)OC(C(=O)O)=C[C@@H]1O`, the 50% inhibitory concentration (IC50) is 135 µM on Sialidase-1, above 1000 µM against Sialidase-4 and above 1000 µM at Sialidase-3.
On to `CC(=O)N[C@H]1[C@H]([C@@H](O)[C@@H](O)CNC(=O)C2CC2)OC(C(=O)O)=C[C@@H]1O`, for which the IC50 on Sialidase-1 is 680 µM; on Sialidase-4 it was 825 µM; at Sialidase-3, above 1000 µM.
Take `CC(=O)NC[C@H](O)[C@H](O)[C@@H]1OC(C(=O)O)=C[C@H](O)[C@H]1NC(C)=O`: the half-inhibitory concentration (IC50) is 58 µM against Sialidase-1, 580 µM against Sialidase-4 and above 1000 µM against Sialidase-3.
For `CCC(C)CC(=O)NC[C@H](O)[C@H](O)[C@@H]1OC(C(=O)O)=C[C@H](O)[C@H]1NC(C)=O` (stereo partly specified), the IC50 on Sialidase-1, against Sialidase-4 and against Sialidase-3 was above 1000 µM throughout.
